The values below come from ChEMBL document CHEMBL4118021, “Studies of TAK1-centered polypharmacology with novel covalent TAK1 inhibitors” (Bioorg Med Chem, 2017).

Data set [1] deals with Cyclin-dependent kinase 1 (Homo sapiens) (UniProt P06493). The experiment in a line: Inhibition of CDC2 in human SKCO1 cells at 1 uM after 4 hrs using biotin labeled DLKPQNLLIDDK probe by mass-spectrometric analysis relative to control. Type of data set: cell-based.
The target in data set [2] is Glycogen synthase kinase-3 alpha (Homo sapiens) (UniProt P49840). The experiment in a line: Inhibition of GSK3A in human SKCO1 cells at 1 uM after 4 hrs using biotin labeled DIKPQNLLVDPDTAVLK probe by mass-spectrometric analysis relative to control. It is filed as cell-based.
Data set [3] has as its target T1, Serine/threonine-protein kinase LATS1 (Homo sapiens) (UniProt O95835).
T1 sequence (whole entry): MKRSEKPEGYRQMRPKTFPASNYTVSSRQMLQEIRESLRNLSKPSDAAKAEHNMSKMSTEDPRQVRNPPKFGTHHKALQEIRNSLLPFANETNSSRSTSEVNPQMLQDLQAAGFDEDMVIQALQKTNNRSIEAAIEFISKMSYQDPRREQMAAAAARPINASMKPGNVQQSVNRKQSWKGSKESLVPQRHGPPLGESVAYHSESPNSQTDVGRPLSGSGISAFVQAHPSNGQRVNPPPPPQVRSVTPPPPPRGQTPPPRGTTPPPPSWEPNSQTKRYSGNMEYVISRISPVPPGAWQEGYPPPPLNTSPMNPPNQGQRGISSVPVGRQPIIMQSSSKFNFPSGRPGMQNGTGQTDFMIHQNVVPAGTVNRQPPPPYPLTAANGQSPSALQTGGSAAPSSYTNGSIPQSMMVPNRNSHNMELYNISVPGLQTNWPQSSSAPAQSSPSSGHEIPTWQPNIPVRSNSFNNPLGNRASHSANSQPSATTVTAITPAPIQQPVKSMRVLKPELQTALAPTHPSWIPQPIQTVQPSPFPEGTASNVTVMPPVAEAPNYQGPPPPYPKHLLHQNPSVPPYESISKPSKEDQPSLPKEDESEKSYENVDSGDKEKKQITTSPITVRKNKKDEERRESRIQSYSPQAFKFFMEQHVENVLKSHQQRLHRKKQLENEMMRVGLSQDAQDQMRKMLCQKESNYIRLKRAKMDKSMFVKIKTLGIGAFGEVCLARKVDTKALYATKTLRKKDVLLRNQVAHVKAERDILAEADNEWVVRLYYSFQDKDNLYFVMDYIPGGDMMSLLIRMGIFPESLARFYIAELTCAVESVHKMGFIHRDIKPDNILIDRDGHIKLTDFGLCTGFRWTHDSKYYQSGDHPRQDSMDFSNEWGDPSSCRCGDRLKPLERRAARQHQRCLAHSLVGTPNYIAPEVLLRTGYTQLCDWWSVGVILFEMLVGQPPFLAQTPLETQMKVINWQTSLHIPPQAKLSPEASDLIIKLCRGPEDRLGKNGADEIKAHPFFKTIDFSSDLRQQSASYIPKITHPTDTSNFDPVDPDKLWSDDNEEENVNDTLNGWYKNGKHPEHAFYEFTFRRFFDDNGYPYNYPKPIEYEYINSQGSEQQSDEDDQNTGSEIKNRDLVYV
The experiment in a line: Inhibition of LATS1 in human SKCO1 cells at 1 uM after 4 hrs using biotin labeled ALYATKTLR probe by mass-spectrometric analysis relative to control. Type of data set: cell-based.

The target of data set [4] is Tyrosine-protein kinase Lyn (Homo sapiens) (UniProt P07948). The experiment in a line: Inhibition of LYN in human SKCO1 cells at 1 uM after 4 hrs using biotin labeled VAVKTLKPGTMSVQAFLEEANLMK probe by mass-spectrometric analysis relative to control. It is filed as cell-based.
Data set [5] deals with Microtubule-associated serine/threonine-protein kinase 3 (Homo sapiens) (UniProt O60307). The experiment in a line: Inhibition of MAST3 in human SKCO1 cells at 1 uM after 4 hrs using biotin labeled DLKPDNLLITSLGHIK probe by mass-spectrometric analysis relative to control. Type of data set: cell-based.
Data set [6] has as its target T2, Dual specificity protein kinase TTK (Homo sapiens) (UniProt P33981).
T2 sequence (whole entry): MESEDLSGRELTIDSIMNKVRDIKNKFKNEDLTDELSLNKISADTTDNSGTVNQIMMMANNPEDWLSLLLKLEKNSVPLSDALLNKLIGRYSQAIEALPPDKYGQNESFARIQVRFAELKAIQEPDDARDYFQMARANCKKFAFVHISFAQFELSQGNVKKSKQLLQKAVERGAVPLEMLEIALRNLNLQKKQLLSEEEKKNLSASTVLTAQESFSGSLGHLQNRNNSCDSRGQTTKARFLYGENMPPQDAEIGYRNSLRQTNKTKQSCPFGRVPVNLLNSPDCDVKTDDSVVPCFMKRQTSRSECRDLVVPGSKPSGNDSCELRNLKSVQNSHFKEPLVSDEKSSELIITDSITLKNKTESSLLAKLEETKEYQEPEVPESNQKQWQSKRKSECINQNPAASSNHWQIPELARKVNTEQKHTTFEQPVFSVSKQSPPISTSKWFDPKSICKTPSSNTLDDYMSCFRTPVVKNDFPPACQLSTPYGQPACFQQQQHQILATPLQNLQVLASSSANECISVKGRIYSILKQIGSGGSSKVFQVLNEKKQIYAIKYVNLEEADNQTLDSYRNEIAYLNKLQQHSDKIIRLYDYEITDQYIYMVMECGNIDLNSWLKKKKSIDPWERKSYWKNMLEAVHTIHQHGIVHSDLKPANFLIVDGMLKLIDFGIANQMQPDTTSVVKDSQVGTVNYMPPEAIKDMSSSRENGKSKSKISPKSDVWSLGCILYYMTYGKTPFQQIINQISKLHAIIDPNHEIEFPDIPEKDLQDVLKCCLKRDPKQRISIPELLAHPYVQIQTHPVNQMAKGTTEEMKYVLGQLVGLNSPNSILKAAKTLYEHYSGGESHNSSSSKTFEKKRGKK
The experiment in a line: Inhibition of TTK in human SKCO1 cells at 1 uM after 4 hrs using biotin labeled NMLEAVHTIHQHGIVHSDLKPANFLIDGMLK probe by mass-spectrometric analysis relative to control. Type of data set: cell-based. In short, it runs like this: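 Live SK-CO-1 cells exposed to compound at 1 μM or DMSO for 4 h (KiNativ). Lysates then labeled with lysine-reactive ATP/ADP-biotin probe, and probe-labeled kinase peptides quantified by mass spectrometry. Percent inhibition of probe-dependent recovery calculated relative to DMSO-treated cells.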

Data set [7] in a line: Increase in secretion of basic-FGF in TNFalpha activated RA patient-derived synovial fibroblasts at 0.6 to 3 uM preincubated for 3 hrs followed by TNFalpha stimulation measured after 18 hrs by sandwich immunoassay. The settings on record: human. In short, it runs like this: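 Primary RA patient synovial fibroblasts (donor RA2159) were seeded at 1000 cells/well, grown about 24 h, then starved overnight and again about 4 h in basal medium with 0.1% BSA. Cells were pre-incubated 3 h with inhibitor (0.6 or 3 μM) or DMSO, then stimulated 18 h with 10 ng/mL TNFα. Paired wells were pooled, in biological duplicate. Pooled supernatants were diluted 1:3 and read on Luminex bead sandwich immunoassays, with mock-medium background and spiked-ligand controls.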

Data set [8] addresses STE20-like serine/threonine-protein kinase SLK (Homo sapiens) (UniProt Q9H2G2). The experiment in a line: Inhibition of SLK in human SKCO1 cells at 1 uM after 4 hrs using biotin labeled DLKAGNILFTLDGDIK probe by mass-spectrometric analysis relative to control.

Microtubule-associated serine/threonine-protein kinase 3 (Homo sapiens), sequence (O60307 whole entry): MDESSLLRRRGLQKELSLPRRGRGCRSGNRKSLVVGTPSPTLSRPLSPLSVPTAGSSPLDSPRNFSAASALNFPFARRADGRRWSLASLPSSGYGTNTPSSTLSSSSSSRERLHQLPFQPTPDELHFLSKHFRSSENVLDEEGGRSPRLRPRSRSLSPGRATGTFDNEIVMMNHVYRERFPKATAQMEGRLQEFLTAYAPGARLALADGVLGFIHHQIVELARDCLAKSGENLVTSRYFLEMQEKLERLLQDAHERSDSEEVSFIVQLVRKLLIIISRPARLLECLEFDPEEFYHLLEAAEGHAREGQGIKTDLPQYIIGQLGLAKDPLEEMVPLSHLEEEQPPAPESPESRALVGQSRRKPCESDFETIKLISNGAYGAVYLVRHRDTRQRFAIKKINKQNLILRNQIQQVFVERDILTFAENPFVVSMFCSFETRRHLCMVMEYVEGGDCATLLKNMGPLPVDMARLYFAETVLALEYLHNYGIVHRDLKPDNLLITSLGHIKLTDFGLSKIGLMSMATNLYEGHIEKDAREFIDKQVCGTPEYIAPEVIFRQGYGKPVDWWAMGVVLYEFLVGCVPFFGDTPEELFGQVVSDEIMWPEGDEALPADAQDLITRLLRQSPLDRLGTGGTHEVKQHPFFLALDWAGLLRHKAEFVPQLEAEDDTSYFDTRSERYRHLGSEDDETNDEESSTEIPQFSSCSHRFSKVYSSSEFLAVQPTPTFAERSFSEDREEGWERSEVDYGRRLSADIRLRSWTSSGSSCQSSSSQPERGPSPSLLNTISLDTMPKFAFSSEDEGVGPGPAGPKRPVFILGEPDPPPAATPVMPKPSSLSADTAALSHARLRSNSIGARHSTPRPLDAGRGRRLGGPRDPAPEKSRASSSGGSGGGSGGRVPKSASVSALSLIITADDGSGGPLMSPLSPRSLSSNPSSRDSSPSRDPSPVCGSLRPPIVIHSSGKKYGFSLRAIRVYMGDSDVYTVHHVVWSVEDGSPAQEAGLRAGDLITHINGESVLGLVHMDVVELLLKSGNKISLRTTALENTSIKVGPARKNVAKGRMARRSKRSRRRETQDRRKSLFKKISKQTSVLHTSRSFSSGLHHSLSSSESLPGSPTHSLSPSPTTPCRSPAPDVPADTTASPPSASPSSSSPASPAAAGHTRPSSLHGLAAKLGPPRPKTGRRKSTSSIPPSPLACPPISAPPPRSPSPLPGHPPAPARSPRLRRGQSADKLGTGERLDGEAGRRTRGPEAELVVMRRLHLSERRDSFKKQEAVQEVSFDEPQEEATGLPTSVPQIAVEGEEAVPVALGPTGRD
STE20-like serine/threonine-protein kinase SLK (Homo sapiens), sequence (Q9H2G2 whole entry, looked up): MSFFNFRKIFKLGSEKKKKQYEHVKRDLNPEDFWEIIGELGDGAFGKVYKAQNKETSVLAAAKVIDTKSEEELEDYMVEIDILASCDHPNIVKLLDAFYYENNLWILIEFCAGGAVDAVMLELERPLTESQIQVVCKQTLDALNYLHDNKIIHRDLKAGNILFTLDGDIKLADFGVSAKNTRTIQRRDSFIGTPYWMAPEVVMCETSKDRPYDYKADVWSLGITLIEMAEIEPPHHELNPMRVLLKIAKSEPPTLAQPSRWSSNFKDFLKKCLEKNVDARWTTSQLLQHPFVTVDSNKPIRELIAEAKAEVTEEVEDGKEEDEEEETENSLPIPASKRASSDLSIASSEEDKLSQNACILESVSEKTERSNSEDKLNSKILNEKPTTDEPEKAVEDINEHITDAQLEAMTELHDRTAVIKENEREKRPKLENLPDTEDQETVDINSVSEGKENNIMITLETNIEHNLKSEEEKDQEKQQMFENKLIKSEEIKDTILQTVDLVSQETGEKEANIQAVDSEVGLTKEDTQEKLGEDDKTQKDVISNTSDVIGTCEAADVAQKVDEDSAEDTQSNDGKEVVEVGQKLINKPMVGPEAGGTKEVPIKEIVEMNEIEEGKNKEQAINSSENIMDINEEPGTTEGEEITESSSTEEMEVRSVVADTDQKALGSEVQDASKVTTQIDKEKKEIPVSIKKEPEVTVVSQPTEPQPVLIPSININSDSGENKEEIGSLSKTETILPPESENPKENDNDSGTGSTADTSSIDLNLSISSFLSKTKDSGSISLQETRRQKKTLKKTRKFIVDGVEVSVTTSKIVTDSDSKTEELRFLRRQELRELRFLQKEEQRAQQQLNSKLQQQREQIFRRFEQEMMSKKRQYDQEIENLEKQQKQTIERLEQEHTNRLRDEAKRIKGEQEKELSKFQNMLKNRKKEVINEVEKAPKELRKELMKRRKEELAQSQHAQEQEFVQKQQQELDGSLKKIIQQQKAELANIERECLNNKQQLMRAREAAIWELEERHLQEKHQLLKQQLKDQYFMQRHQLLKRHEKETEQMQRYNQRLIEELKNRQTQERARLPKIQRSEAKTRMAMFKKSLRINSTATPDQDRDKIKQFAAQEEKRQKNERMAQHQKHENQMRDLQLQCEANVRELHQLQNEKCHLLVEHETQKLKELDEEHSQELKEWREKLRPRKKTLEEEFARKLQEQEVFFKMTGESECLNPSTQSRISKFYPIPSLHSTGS
Glycogen synthase kinase-3 alpha (Homo sapiens), sequence (P49840 2-483 limits assumed): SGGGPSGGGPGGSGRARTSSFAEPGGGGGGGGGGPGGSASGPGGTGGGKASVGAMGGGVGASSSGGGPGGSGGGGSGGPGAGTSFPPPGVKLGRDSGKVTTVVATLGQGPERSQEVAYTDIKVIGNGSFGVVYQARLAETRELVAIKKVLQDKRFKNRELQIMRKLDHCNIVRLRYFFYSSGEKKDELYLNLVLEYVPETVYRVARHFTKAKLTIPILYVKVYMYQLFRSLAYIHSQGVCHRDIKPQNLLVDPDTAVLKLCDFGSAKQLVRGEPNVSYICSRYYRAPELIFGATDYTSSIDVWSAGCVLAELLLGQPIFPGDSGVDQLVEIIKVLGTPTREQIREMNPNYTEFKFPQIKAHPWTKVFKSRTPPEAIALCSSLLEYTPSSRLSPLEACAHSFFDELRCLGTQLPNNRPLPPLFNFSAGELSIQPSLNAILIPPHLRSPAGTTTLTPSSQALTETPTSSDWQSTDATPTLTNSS
Tyrosine-protein kinase Lyn (Homo sapiens), sequence (P07948 2-512 limits assumed): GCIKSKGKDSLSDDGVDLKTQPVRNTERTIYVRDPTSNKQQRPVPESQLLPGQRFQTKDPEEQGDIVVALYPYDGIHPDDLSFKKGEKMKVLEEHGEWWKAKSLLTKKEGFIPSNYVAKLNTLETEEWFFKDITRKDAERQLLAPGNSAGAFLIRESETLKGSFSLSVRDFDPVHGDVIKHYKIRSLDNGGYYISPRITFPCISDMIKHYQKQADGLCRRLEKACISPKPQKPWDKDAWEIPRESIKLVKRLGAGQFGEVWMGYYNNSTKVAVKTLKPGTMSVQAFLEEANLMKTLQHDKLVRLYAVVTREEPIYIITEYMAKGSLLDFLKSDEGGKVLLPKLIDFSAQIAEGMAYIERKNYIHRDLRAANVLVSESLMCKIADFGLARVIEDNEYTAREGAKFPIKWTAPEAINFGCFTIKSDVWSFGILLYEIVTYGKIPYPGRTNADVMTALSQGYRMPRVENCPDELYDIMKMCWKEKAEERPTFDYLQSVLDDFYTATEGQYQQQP
Cyclin-dependent kinase 1 (Homo sapiens), sequence (P06493 whole entry, looked up): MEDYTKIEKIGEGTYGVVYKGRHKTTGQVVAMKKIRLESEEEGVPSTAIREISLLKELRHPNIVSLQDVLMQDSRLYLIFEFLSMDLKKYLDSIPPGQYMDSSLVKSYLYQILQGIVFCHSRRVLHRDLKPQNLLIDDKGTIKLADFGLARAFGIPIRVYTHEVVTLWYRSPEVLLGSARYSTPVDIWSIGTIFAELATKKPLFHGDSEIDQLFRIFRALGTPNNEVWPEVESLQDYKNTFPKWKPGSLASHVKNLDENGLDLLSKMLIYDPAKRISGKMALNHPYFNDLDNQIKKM

For orientation: inhibition means the drop in the measured response relative to a control, in per cent. `C=CC(=O)Nc1ccccc1Nc1nc(Nc2ccc(N3CCN(C)CC3)cc2)ncc1Cl`: the inhibition in data set [1] was 47.7%; in data set [2], -2.8%; in data set [3], 17.5%; in data set [4] it was 16.5%; in data set [5], 13.2%; in data set [6], 40.6%. Moreover, the inhibition in data set [8] stood at 76.3%. For the same molecule, the Activity entry in data set [7] was “Toxic”.

As for `COc1cc(O)c2c(c1)/C=C/C[C@H](O)[C@H](O)C(=O)/C=C\C[C@H](C)OC2=O`, the inhibition in data set [1] is 46.6%; in data set [2], 4.3%; in data set [3] it was 9.9%; in data set [4] it was -5.1%; in data set [5], 39.2%; in data set [6], 32.5%. Further, the inhibition in data set [8] was 66%. Further, the Activity result in data set [7] is “Toxic”.

Turning to `C=CC(=O)Nc1ccccc1Oc1nc(Nc2cnn(CCOC)c2)ncc1Cl`, the inhibition in data set [1] worked out at 33.1%; in data set [2], 15.2%; in data set [3] it was 5.3%; in data set [4] it was 2.8%; in data set [5] it was 30.6%; in data set [6] it was 25.4%. For the same molecule, the inhibition in data set [8] was 61.2%. In data set [7], the Activity result is listed as “Non-Toxic”.
